Rows were chosen to be rich in hits. Some 4.5% of all compounds tested hit in one or more screens of this group.
APP 5'UTR act – activators of APP 5'UTR luciferase reporter, primary screen, SH-SY5Y cells; activation, % at 2 µM; 190,000 compounds, 1% hits; SH-SY5Y APP 5'UTR luciferase reporter, luminescence; zero percent = DMSO vehicle wells;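 active = activation above a set limit, based on mean plus 3 SD of controls, cut at about 140% in these data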
STAT1 activator – STAT1 signaling activators, primary screen, cell-based, HTS, luciferase reporter; activation (% of control), % at 5.5 µM; AID 932, 2007; 200,000 compounds, 2.6% hits; NIH 3T3 STAT1-luciferase reporter, IFN-gamma, luminescence; 100% = IFN-gamma alone, no compound;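 active = activation above the screen-wide mean activation plus 3 SD, cut at about 130% in these data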;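 note: raw ratio to IFN-gamma control signal so 100% means no change and 0% no light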
AHR activator – AHR activators, primary screen, cell-based, luminescence, luciferase reporter, human | AHR-responsive luciferase reporter cells | activation, % at 5 µM | 320,000 compounds, 2.5% hits | AID 2796, 2010; in the data active = activation above about 47%;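 note: 0% = vehicle wells and 100% = reference agonist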
NF-kB neuron act – activators of NF-kB expression in neurons, primary screen, cell-based, HTS | human neuronal cells, NF-kB reporter expression; active compounds read high | fold change at 12.5 µM | AID 1239, 2008 | 190,000 compounds, 1.6% hits; in the data active = fold change above about 3.3
PERK inh – block of dimerizer-induced PERK translation repression, primary screen, PERK inhibitor project, CHO PERK-DD cells, SEAP luminescence, HTS. 220,000 compounds, 0.17% hits. AID 1416, 2008. inhibition, % at 5.6 µM. CHO PERK-DD fusion, SEAP luminescence translation reporter;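 active = inhibition above the mean inhibition of all tested compounds plus 3 SD, set separately per screening campaign, cut at about 2.9% in these data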;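 note: PERK kinase domain activated by AP20187 dimerizer at 100 nM; 0% = DMSO with dimerizer and 100% = rapamycin at 8.4 µM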
Target sequence (Q9NZJ5 whole entry, looked up, the tested form may be a part): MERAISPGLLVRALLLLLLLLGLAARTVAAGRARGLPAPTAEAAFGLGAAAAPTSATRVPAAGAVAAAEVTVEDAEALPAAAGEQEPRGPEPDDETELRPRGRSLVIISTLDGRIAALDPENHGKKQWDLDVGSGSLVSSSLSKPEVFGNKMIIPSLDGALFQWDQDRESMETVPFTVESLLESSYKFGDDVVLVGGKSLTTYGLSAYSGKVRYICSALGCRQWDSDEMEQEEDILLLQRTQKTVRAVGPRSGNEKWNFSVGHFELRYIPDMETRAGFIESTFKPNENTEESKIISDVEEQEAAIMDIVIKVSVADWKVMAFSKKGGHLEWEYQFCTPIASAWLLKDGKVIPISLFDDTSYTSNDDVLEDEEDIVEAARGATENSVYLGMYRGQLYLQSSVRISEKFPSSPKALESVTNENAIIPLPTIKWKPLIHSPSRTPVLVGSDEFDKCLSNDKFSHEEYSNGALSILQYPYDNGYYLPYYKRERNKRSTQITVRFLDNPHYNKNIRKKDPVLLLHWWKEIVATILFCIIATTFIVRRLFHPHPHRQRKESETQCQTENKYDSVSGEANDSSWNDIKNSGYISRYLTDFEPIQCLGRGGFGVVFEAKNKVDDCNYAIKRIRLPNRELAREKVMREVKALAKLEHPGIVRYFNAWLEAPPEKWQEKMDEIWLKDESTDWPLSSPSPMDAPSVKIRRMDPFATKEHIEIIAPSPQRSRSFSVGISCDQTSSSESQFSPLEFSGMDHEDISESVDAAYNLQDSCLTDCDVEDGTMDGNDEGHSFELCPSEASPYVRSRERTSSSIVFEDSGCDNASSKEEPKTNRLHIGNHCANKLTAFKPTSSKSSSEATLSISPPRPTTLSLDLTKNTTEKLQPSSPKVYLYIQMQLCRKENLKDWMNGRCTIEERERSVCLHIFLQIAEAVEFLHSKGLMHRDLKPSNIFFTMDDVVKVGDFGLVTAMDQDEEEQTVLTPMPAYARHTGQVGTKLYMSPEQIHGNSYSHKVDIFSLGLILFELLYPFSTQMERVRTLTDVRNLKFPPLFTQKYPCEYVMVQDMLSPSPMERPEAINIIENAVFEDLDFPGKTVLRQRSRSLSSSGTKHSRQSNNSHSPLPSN
Mdm2 ligase inh – MDM2-luciferase reporter signal enhancers, primary screen, MDM2 E3 ligase inhibitor project, cell-based, luminescence, 1536-well. cell-based MDM2 ubiquitination luciferase reporter, 2 h; 0 = plate control, 100 = twice control, blank-subtracted. 210,000 compounds, 0.11% hits. E3 ubiquitin-protein ligase Mdm2 (Homo sapiens), Q00987. signal enhancement, % at 5 µM;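 active = signal enhancement of 30% or more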;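 note: luminescence tracks abundance of the self-degrading MDM2-luciferase fusion protein; higher signal means inhibition of MDM2 E3 ligase activity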
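Material: stable MDM2–luciferase fusion reporter cells / Quantity: 2000 cells/well / Dosing: single 5 µM compound dose, 0.2% final DMSO / Buffer or medium: DMEM / Schedule: 4 h cell settling then 2 h compound exposure, 37 °C / Detection: luminescence with SteadyLite reagent, 15 min at room temperature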
AHR act confirm – AHR activators, confirmation, cell-based, luminescence, luciferase reporter, human; 2,300 compounds, 87% hits; AID 2845, 2010; human cells, AHR-responsive luciferase reporter; shares compounds with AHR activator; activation, % at 9 µM; in the data active = activation above about 49%;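 note: HepG2 hepatoma cells carrying a DRE-driven firefly luciferase reporter; 0% = vehicle wells and 100% = reference agonist wells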
PXR act counter – human PXR activators, counter-screen for AHR activator project, cell-based, luciferase luminescence. shares compounds with AHR activator. cell-based PXR reporter. activation, % at 11.6 µM. 2,300 compounds, 88% hits; in the data active = activation above about 11%;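 note: human hepatoma DPX-2 cells expressing full-length human PXR; 0% = DMSO and 100% = reference agonist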
The depositor's hits bear a star; . = not tested or not shown.

SMILES | APP 5'UTR act | STAT1 activator | AHR activator | NF-kB neuron act | PERK inh | Mdm2 ligase inh | AHR act confirm | PXR act counter
O=C(Nc1ccc(Br)cc1)c1cccc(S(=O)(=O)Nc2cnc3ccccc3c2)c1 | 6 | 89 | 83* | 0.88 | 0 | -12 | 75* | 12*
Cc1ccc(/C=N/n2cc(-c3ccccc3)[nH]c2=S)s1 | 23 | 129* | 96* | 1.6 | 0 | -13 | 84* | .
CN1CCN(c2nc(-c3ccc(Br)cc3)nnc2-c2ccccc2)CC1 | 8 | 103 | 132* | 1.2 | 0 | -12 | 90* | 49*
C/C(=N\Nc1ccc([N+](=O)[O-])cc1[N+](=O)[O-])c1ccc(-n2nncc2C(C)(C)C)cc1 | 11 | 105 | 120* | 0.84 | 1 | -5 | 78* | 38*
CN(C)c1ccc(NC2=C(Cl)C(=O)c3ccccc3C2=O)cc1 | -94 | 128 | 135* | 0.54 | 0 | -7 | 76* | 13*
Cc1sc(NC(=O)c2ccc(Cl)s2)c(C(N)=O)c1C | 142* | 167* | 98* | 5.3* | 0 | -13 | 123* | 24*
Cc1cccn2c(=O)c(C=O)c(N3CCN(c4ccccc4)CC3)nc12 | -1 | 104 | 95* | 1 | -1 | -6 | 81* | 65*
CCCCNc1c(-c2ccc(OC)c(SC3CCCCC3)c2)nc2cnccn12 | . | . | 94* | . | . | . | 58* | 169*
COc1ccc(C(=O)NCC(=O)NCC(=O)OCC(=O)C(C)(C)C)cc1 | -1 | 97 | 8 | 1.5 | 1 | 20 | . | .
CCn1c2ccccc2c2cc(NC(=O)COc3ccccc3)ccc21 | -2 | 93 | 100* | 0.99 | 0 | 1 | 89* | 60*
CN1C(=O)/C(=C\c2ccccc2OCc2ccccc2)SC1=S | . | . | 81* | . | . | . | 87* | 19*
CCOc1ccccc1NC(=O)c1oc2ccccc2c1NC(=O)C1CC1 | . | . | 39 | . | . | . | . | .
COc1ccc(S(=O)(=O)n2ccc(-c3cnc(-c4ccccc4)s3)n2)cc1 | 44 | 114 | -15 | 1.6 | -1 | -8 | . | .
Nc1c(C(=O)c2ccccc2)oc2ccccc12 | 14 | 111 | 112* | 1.3 | 0 | 1 | 140* | 24*
C=CCn1c(O)c(N=Nc2ccccc2O)c2ccccc21 | . | . | 82* | . | . | . | 87* | 33*
Cn1c(=O)c2c(nc(N/N=C3\CCCc4ccccc43)n2Cc2ccc(F)cc2)n(C)c1=O | -5 | 98 | 95* | 1.2 | 0 | 9 | 89* | 40*
C/C(CC(C)C)=N\NC(=O)Nc1ccccc1 | 8 | 120 | 19 | 1.6 | 0 | -6 | . | .
Cc1cc(C)nc(Nc2n[nH]c(-c3ccccc3Cl)n2)n1 | 39 | 113 | 17 | 1.1 | 1 | -7 | . | .
CCn1nc(NC(=O)C(C)(C)C)c2cc3cccc(C)c3nc21 | . | . | 85* | . | . | . | 89* | 139*
c1ccc(-c2n[nH]c(-c3ccccn3)n2)cc1 | 115 | 128 | 90* | 3.3 | 0 | -11 | 81* | 24*
COc1cc(NC(=O)c2noc(C)c2[N+](=O)[O-])c(OC)cc1Cl | . | . | 80* | . | . | . | 102* | 30*
COc1ccc(C(=O)C[n+]2cccc3cc(OC)ccc32)cc1 | . | . | 0 | . | . | . | . | .
Cn1nc(C(=O)NCC(=O)Nc2ccc(F)c(F)c2F)c2ccccc2c1=O | . | . | -3 | . | . | . | . | .
CCc1ccccc1NC(=O)CSc1nnc(-c2cc(C)[nH]n2)n1N | . | . | 3 | . | . | . | . | .
CCOC(=O)Cc1nnc(Nc2ccc(C)cc2C)c2ccccc12 | -3 | 101 | 0 | 1.1 | 0 | -7 | . | .
SMILES | APP 5'UTR act | STAT1 activator | AHR activator | NF-kB neuron act | PERK inh | Mdm2 ligase inh | AHR act confirm | PXR act counter
Cn1c(N=Nc2ccccc2)nc2ccccc21 | 180* | 131* | 138* | 3.6* | 0 | . | 98* | 10
CCCS(=O)(=O)N1CCC(C(=O)Oc2ccc(OC)cc2)CC1 | . | . | 1 | . | . | . | . | .
CCC(=O)N(C(=O)CC)N1CCN(c2ccncc2S(=O)(=O)N2CCCCC2)CC1 | . | . | 3 | . | . | . | . | .
Cc1sc(NC(=O)c2cc(-c3ccc(Cl)cc3)nc3ccccc23)c(C(N)=O)c1C | -5 | 95 | 23 | 1.1 | -1 | -5 | . | .
CCCc1ccc(-c2c(C)sc(N)c2C#N)cc1 | 16 | 97 | 97* | 1.3 | 1 | -15 | 104* | 13*
COc1cc2c(cc1OC)C(c1ccccc1)NC(C)(C)C2 (stereo unspecified) | . | . | 0 | . | . | . | . | .
COc1cccc(C(=O)Nc2cc(NC(=O)c3cccs3)ccc2C)c1OC | . | . | 15 | . | . | . | . | .
CCc1nnc(NC(=O)CSc2nc(C)cc(C)c2C#N)s1 | 76 | 120 | 102* | 3.1 | 0 | -29 | 62* | 45*
CCCCn1c(O)c(/C=C/C=C/C=Nc2ccccc2)sc1=S | 10 | 94 | 0 | 1.2 | 0 | -14 | . | .
CCSc1nc2ccccc2c(=O)n1-c1c(C)n(C)n(-c2ccccc2)c1=O | 8 | 93 | 0 | 1.3 | 1 | -4 | . | .
CCC1CCCN1Cn1cnc2c([nH]c3ccc(OC)cc32)c1=O (stereo unspecified) | 19 | 101 | 3 | 1.1 | 1 | -15 | . | .
O=C(CCl)Nc1cccc(-c2cnc3ccccc3n2)c1 | . | 76 | 118* | 0.73 | 0 | -22 | 29 | 9
O=C(Nc1ccc(Cl)c(Cl)c1)c1ccccc1 | . | . | 102* | . | . | . | 122* | 12*
C#Cc1ccc(C(=O)Nc2cc(C(N)=O)ccc2N2CCOCC2)cc1 | -14 | 97 | 80* | 0.9 | 0 | -2 | 72* | 12*
Clc1ccc(-c2nc(/C=N/N3CCOCC3)c3ccccn23)cc1 | -5 | 107 | 90* | 0.75 | 1 | -1 | 78* | 25*
CC(/C=C/c1ccco1)=N\NC(=O)CNc1cccc(C)c1 | 2 | 93 | 8 | 1.1 | 1 | -19 | . | .
COC(=O)NNC(=O)COc1ccc(Cl)cc1 | 8 | 101 | 0 | 1.1 | 1 | -13 | . | .
NS(=O)(=O)c1cc(C(=O)NNC(=O)c2ccc3c(c2)OCO3)ccc1Cl | . | . | 1 | . | . | . | . | .
